Published values pooled from the literature.
Protocols differ between the studies behind these lines. pEC50, pIC50: −log10 of the molar value. Values after ≈ are worked out from the molar mass of the structure shown.

CCOC(=O)C1=C(C)N2NC(C)(c3ccccc3O)N(C(Cc3c[nH]c4ccccc34)C(=O)O)C2=NC1c1ccc(Cl)cc1 (stereo not drawn) — inhibition zone (Streptococcus pyogenes; microbial growth; ATCC19615; 15 µg/mL, 24 h): 31 mm
O=C1NC(=S)N/C1=C\c1ccc(-c2ccc(N(c3ccccc3)c3ccccc3)cc2)cc1 — MIC (Streptococcus mutans; microbial growth, broth dilution; ATCC25175): > 1000 µg/mL
CC(C(=O)O)N1C2=NC(c3ccc(Cl)cc3)C3=C(OC(C)(C)OC3=O)N2NC1(C)c1ccccc1O (stereo not drawn) — inhibition zone (Streptococcus pyogenes; microbial growth; ATCC19615; 10 µg/mL, 24 h): 8 mm
CCCCCCC/C=C/C(=O)N1C(=O)/C(=C(/C)O)C(=O)C1Cc1ccc(O)cc1 (stereo not drawn) — MIC (Stenotrophomonas maltophilia; microbial growth; ATCC13637): 100 µg/mL (≈ 250 µM)
COc1ccc2nc(-c3ccccn3)c(Nc3ccc(F)cc3)n2c1 — pIC50 (Leishmania infantum; parasite growth; intracellular, amastigote): 5.67
O=C(N[C@@H](Cc1ccccc1)C(=O)c1ncc(-c2ccccc2)o1)[C@H](Cc1ccccc1)NC(=O)N1CCOCC1 — pIC50 (Leishmania infantum; parasite growth; intracellular, amastigote): < 4.19
O=C1NC(=S)S/C1=C\c1c2ccccc2c(-c2ccc(N(c3ccccc3)c3ccccc3)cc2)c2ccccc12 — MBC (Streptococcus mutans; microbial killing, broth dilution; ATCC25175): > 1000 µg/mL
O=C1C(=Cc2ccccc2)Oc2ccccc21 — inhibition (Streptococcus mutans; microbial growth; UA159; 50 µM): 80%
O=C(N[C@@H](Cc1ccccc1)C(=O)c1noc(-c2ccccc2)n1)[C@H](Cc1ccccc1)NC(=O)N1CCOCC1 — pIC50 (Leishmania infantum; parasite growth; intracellular, amastigote): < 4.19
Clc1cccc(-c2c(-c3ccccn3)nc3n2CCC3)c1 — pEC50 (Leishmania infantum; parasite growth; 5 days, intracellular, amastigote): 6.10
CCOC(=O)C1=C(C)N2NC(c3ccccc3O)N(C(Cc3c[nH]c4ccccc34)C(=O)O)C2=NC1c1ccc(Cl)cc1 (stereo not drawn) — inhibition zone (Streptococcus pyogenes; microbial growth; ATCC19615; 10 µg/mL, 24 h): 18 mm
C[Si](C)(C)c1cc(C(=O)[C@H](Cc2ccccc2)NC(=O)[C@H](Cc2ccccc2)NC(=O)N2CCOCC2)no1 (mixture of isomers) — pIC50 (Leishmania infantum; parasite growth; intracellular, amastigote): < 4.19
CN(c1ccc(F)cc1)c1c(-c2ccc(F)cn2)nc2ccccn12 — pEC50 (Leishmania infantum; parasite growth; intracellular, amastigote): 5.90
COc1cc(OC)c(OC)cc1C=C1Oc2ccccc2C1=O — inhibition (Streptococcus mutans; microbial growth; UA159; 50 µM): 30%
O=C(O)CN1C(=O)/C(=C/c2ccc(-c3ccc(N(c4ccccc4)c4ccccc4)cc3)cc2)SC1=S — MBC (Streptococcus mutans; microbial killing, broth dilution; ATCC25175): > 1000 µg/mL
O=C(Nc1ccccc1-c1ccc(F)c(F)c1)c1nccnc1C(F)(F)F — EC50 (Diaporthe citri; microbial growth): > 100 µg/mL
CC(C)CN(c1ccc(F)cc1)c1c(-c2ccccn2)nc2ccccn12 — pEC50 (Leishmania infantum; parasite growth; 5 days, intracellular, amastigote): 6.10
CC(=O)C1=C(C)N2NC(c3ccccc3O)N(C(Cc3c[nH]c4ccccc34)C(=O)O)C2=NC1c1ccc(Cl)cc1 (stereo not drawn) — inhibition zone (Streptococcus pyogenes; microbial growth; ATCC19615; 15 µg/mL, 24 h): 30 mm
O=C(N[C@@H](Cc1ccccc1)C(=O)c1cn(COCc2ccccc2)nn1)[C@H](Cc1ccccc1)NC(=O)N1CCOCC1 — pIC50 (Leishmania infantum; parasite growth; intracellular, amastigote): < 4.19
O=C(O)CN1C(=O)/C(=C/c2ccc(-c3ccc(N(c4ccccc4)c4ccccc4)cc3)c3ccccc23)NC1=S — MBC (Streptococcus pyogenes; microbial killing, broth dilution; ATCC19615): > 1000 µg/mL
N#Cc1c(-c2ccc(Cl)cc2)nc2n(c1=O)NC(c1ccccc1O)N2C(Cc1c[nH]c2ccccc12)C(=O)O (stereo not drawn) — inhibition zone (Streptococcus pyogenes; microbial growth; ATCC19615; 15 µg/mL, 24 h): 34 mm
O=C(O)CN1C(=O)/C(=C/c2ccc(-c3ccc(N(c4ccccc4)c4ccccc4)cc3)c3ccccc23)SC1=S — MIC (Streptococcus pyogenes; microbial growth, broth dilution; ATCC19615): 1000 µg/mL (≈ 1750 µM)
CC(=O)C1=C(C)N2NC(C)(c3ccccc3O)N(C(Cc3c[nH]c4ccccc34)C(=O)O)C2=NC1c1ccc(Cl)cc1 (stereo not drawn) — inhibition zone (Streptococcus pyogenes; microbial growth; ATCC19615; 15 µg/mL, 24 h): 32 mm
Fc1ccc(NCc2c(-c3ccccn3)nc3ccccn23)cc1 — pIC50 (Leishmania infantum; parasite growth; intracellular, amastigote): < 4.19
CCCCC(=O)N1C(=O)/C(=C(/C)O)C(=O)C1CC(C)C (stereo not drawn) — MIC (Stenotrophomonas maltophilia; microbial growth; ATCC13637): > 200 µg/mL
O=C(N[C@H](CCc1ccccc1)C(=O)c1cc(Cc2ccccc2)on1)[C@H](Cc1ccccc1)NC(=O)N1CCOCC1 — pIC50 (Leishmania infantum; parasite growth; intracellular, amastigote): < 4.19
CCCCCCC/C=C/C(=O)N1C(=O)/C(=C(\O)c2ccccc2)C(=O)C1CC(C)C (stereo not drawn) — MIC (Stenotrophomonas maltophilia; microbial growth; ATCC13637): > 200 µg/mL
O=C1NC(=S)N/C1=C\c1ccc(-c2ccc(N(c3ccccc3)c3ccccc3)cc2)c2ccccc12 — MIC (Streptococcus pyogenes; microbial growth, broth dilution; ATCC19615): > 1000 µg/mL
CC1(c2ccccc2O)Nn2c(nc(-c3ccc(Cl)cc3)c(C#N)c2=O)N1C(Cc1c[nH]c2ccccc12)C(=O)O (stereo not drawn) — inhibition zone (Streptococcus pyogenes; microbial growth; ATCC19615; 15 µg/mL, 24 h): 32 mm
O=C(O)CN1C(=O)/C(=C/c2c3ccccc3c(-c3ccc(N(c4ccccc4)c4ccccc4)cc3)c3ccccc23)NC1=S — MIC (Streptococcus mutans; microbial growth, broth dilution; ATCC25175): > 1000 µg/mL
CN(c1ccc(F)cc1)c1c(-c2ccccn2)nc2ccccn12 — pEC50 (Leishmania infantum; parasite growth; 5 days, intracellular, amastigote): 6.00
O=C(N[C@@H](Cc1ccccc1)C(=O)c1ncc(-c2ccccc2)s1)[C@H](Cc1ccccc1)NC(=O)N1CCOCC1 — pIC50 (Leishmania infantum; parasite growth; intracellular, amastigote): 4.49
c1ccc(-c2c(-c3ccccn3)nc3n2CCC3)cc1 — pEC50 (Leishmania infantum; parasite growth; 5 days, intracellular, amastigote): 5.70
O=C(O)CN1C(=O)/C(=C/c2c3ccccc3c(-c3ccc(N(c4ccccc4)c4ccccc4)cc3)c3ccccc23)SC1=S — MIC (Streptococcus pyogenes; microbial growth, broth dilution; ATCC19615): > 1000 µg/mL
CN[C@H](CC(C)C)C(=O)N[C@H]1C(=O)N[C@@H](CC(N)=O)C(=O)N[C@H]2C(=O)N[C@H]3C(=O)N[C@H](C(=O)N[C@H](C(=O)O)c4cc(O)cc(O)c4-c4cc3ccc4O)[C@H](O)c3ccc(c(Cl)c3)Oc3cc2cc(c3O[C@@H]2O[C@H](CO)[C@@H](O)[C@H](O)[C@H]2O[C@H]2C[C@](C)(N)[C@H](O)[C@H](C)O2)Oc2ccc(cc2Cl)[C@H]1O — MBC (Streptococcus pyogenes; microbial killing): > 32 µg/mL
c1ccc(-c2nc3n(c2-c2ccncc2)CCC3)nc1 — pEC50 (Leishmania infantum; parasite growth; 5 days, intracellular, amastigote): < 4.20
